Experimental data from ChEMBL document CHEMBL1131129, “Geometrically and conformationally restrained cinnamoyl compounds as inhibitors of HIV-1 integrase: synthesis, biological evaluation, and molecular modeling” (J Med Chem, 1998).

What was measured:
[1] = target: T1, Human immunodeficiency virus type 1 integrase (Human immunodeficiency virus 1, UniProt Q7ZJM1); assay: (§1) Compound concentration required to reduce HIV-1 Integrase 3'-processing activity by 50%
[2] = species on record: Homo sapiens; assay: Fold increase in protein-linked DNA breaks (PLDB) with respect to untreated controls.; type: functional
Procedure, shortened: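 KB cells labeled with [14C]thymidine (0.75 μCi/mL) for 48 h, trypsinized, resuspended at 3×10^5/mL, preincubated 1 h at 37 °C. […] Protein-linked DNA breaks quantified by K-SDS coprecipitation after SDS lysis, needle shearing, 65 °C incubation and 100 mM KCl precipitation. Expressed relative to untreated controls.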

[3] = tested on: KB; assay: Compound concentration required to reduce the exponential growth of KB cells by 50%; type: functional; details: Homo sapiens
[4] = tested on: MT4; assay: Compound concentration required to reduce the exponential growth of MT-4 cells by 50%; type: functional; details: Homo sapiens
Procedure, shortened: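 Lymphoid MT-4 cells in suspension culture, grown at 37 °C under 5% CO2 in RPMI 1640 with 10% FCS, penicillin G and streptomycin, and checked for mycoplasma. Compounds were dissolved in DMSO as a 200 mM stock, then diluted. Cytotoxicity was read as viability of mock-infected cells by MTT. The CC50 is the concentration reducing exponential cell growth by 50%.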

[5] = target: T1, Human immunodeficiency virus type 1 integrase; assay: as §1; remark: listed apart in the source
Procedure, shortened: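 His-tagged HIV-1 IN expressed in E. coli BL21(DE3), Ni-purified with 5 mM CHAPS. Released GT dinucleotide recovered by DEAE filtration and counted. Mean of three independent determinations.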

T1 sequence (Q7ZJM1 whole entry): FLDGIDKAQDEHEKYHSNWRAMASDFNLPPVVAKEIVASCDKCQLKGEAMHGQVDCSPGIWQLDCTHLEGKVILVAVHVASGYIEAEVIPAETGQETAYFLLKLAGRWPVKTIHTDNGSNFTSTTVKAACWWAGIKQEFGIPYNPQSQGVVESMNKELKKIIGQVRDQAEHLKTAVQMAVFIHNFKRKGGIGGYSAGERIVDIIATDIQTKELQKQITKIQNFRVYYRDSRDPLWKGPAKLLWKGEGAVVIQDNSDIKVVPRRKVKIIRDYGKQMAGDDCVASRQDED

COc1ccc(/C=C/C(=O)/C=C/c2ccc(OC)c(OC)c2)cc1OC
IC50 ([1]; read-out: IC50): > 100 µM
Fold increase [2]: 1.1
CC50 [3]: 6.7 µM
CC50 [4]: 4.1 µM

CC[C@@]1(O)C(=O)OCc2c1cc1n(c2=O)Cc2cc3ccccc3nc2-1 [CAMPTOTHECIN]
IC50 ([1]; read-out: IC50): > 100 µM
Fold increase [2]: 3.5
CC50 [3]: 0.006 µM
CC50 [4]: 0.01 µM

O=C(/C=C/c1ccc(O)c(O)c1)c1cccc(C(=O)/C=C/c2ccc(O)c(O)c2)c1
IC50 ([1]; read-out: IC50): 0.8 µM
Fold increase [2]: 1.2
CC50 [3]: 5.8 µM
CC50 [4]: 5 µM

O=C1/C(=C/c2ccc(O)c(O)c2)CNC/C1=C\c1ccc(O)c(O)c1
IC50 ([1]; read-out: IC50): 0.2 µM
Fold increase [2]: 1.4
CC50 [3]: 32 µM
CC50 [4]: 21 µM

O=C(/C=C(O)/C=C/c1ccc(O)c(O)c1)/C=C/c1ccc(O)c(O)c1
IC50 ([1]; read-out: IC50): 0.7 µM
Fold increase [2]: 1.1
CC50 [3]: 4.1 µM
CC50 [4]: 17 µM

O=C1/C(=C/c2ccc(O)c(O)c2)CC/C1=C\c1ccc(O)c(O)c1
IC50 ([1]; read-out: IC50): 1 µM
Fold increase [2]: 4
CC50 [3]: 17 µM
CC50 [4]: 15 µM

O=C(/C=C(O)/C=C/c1ccccc1)/C=C/c1ccccc1
IC50 ([1]; read-out: IC50): > 100 µM
Fold increase [2]: 0.8
CC50 [3]: 29 µM
CC50 [4]: 41 µM

COc1cc(/C=C2\CCC/C(=C\c3ccc(O)c(OC)c3)C2=O)ccc1O [CYCLOVALONE]
IC50 ([1]; read-out: IC50): > 100 µM
Fold increase [2]: 1.8
CC50 [3]: 6.7 µM
CC50 [4]: 2.4 µM

COc1ccc(/C=C/C(=O)/C=C(O)/C=C/c2ccc(OC)c(OC)c2)cc1OC
IC50 ([1]; read-out: IC50): > 100 µM
Fold increase [2]: 1.4
CC50 [3]: 2 µM
CC50 [4]: 4.1 µM

O=C1/C(=C/c2ccc(O)c(O)c2)COC/C1=C\c1ccc(O)c(O)c1
IC50 ([1]; read-out: IC50): 0.2 µM
Fold increase [2]: 0.9
CC50 [3]: 15 µM
CC50 [4]: 10 µM

O=C(/C=C/c1ccc(O)c(O)c1)c1ccc(O)cc1
IC50 ([1]; read-out: IC50): 1.3 µM
Fold increase [2]: 1.6
CC50 [3]: 5.9 µM
CC50 [4]: 4.4 µM

COc1cc([C@@H]2c3cc4c(cc3[C@@H](O[C@@H]3O[C@@H]5CO[C@@H](C)O[C@H]5[C@H](O)[C@H]3O)[C@H]3COC(=O)[C@H]23)OCO4)cc(OC)c1O [ETOPOSIDE]
CC50 [3]: 0.1 µM
CC50 [4]: 0.08 µM

O=C1C(=Cc2ccc(O)c(O)c2)C(=O)c2ccccc21
IC50 ([1]; read-out: IC50): 3 µM
Fold increase [2]: 2
CC50 [3]: 50 µM
CC50 [4]: 32 µM

COc1cc(/C=C/C(=O)CC(=O)/C=C/c2ccc(O)c(OC)c2)ccc1O [CURCUMIN]
IC50 ([1]; read-out: IC50): 30 µM
Fold increase [2]: 1
CC50 [3]: 16 µM
CC50 [4]: 7.4 µM

O=C(/C=C/c1ccc(O)cc1)/C=C/c1ccc(O)cc1
IC50 ([1]; read-out: IC50): > 100 µM
Fold increase [2]: 1.1
CC50 [3]: 7.4 µM
CC50 [4]: 1.6 µM

O=C(/C=C/c1ccc(O)cc1)c1cccc(C(=O)/C=C/c2ccc(O)cc2)c1
IC50 ([1]; read-out: IC50): 30 µM
Fold increase [2]: 1.2
CC50 [3]: 22 µM
CC50 [4]: 35 µM

O=C(/C=C/c1ccc(O)c(O)c1)c1ccccc1
IC50 ([1]; read-out: IC50): 2.3 µM
Fold increase [2]: 1.3
CC50 [3]: 3.1 µM
CC50 [4]: 1.7 µM

O=C(/C=C/c1ccc(O)c(O)c1)CCc1ccccc1
IC50 ([1]; read-out: IC50): > 100 µM
Fold increase [2]: 1
CC50 [3]: 30 µM
CC50 [4]: 15 µM

O=C1/C(=C/c2ccc(O)c(O)c2)CCC/C1=C\c1ccc(O)c(O)c1
IC50 ([1]; read-out: IC50): 0.9 µM
Fold increase [2]: 1.4
CC50 [3]: 8.9 µM
CC50 [4]: 7.4 µM

O=C(/C=C/c1ccc(O)c(O)c1)/C=C/c1ccc(O)c(O)c1
IC50 ([1]; read-out: IC50): 0.6 µM
Fold increase [2]: 1.1
CC50 [3]: 21 µM
CC50 [4]: 38 µM

O=C(/C=C/c1ccc(O)cc1)CC(=O)/C=C/c1ccc(O)cc1 [BISDEMETHOXYCURCUMIN]
IC50 ([1]; read-out: IC50): > 100 µM
Fold increase [2]: 0.9
CC50 [3]: 8.5 µM
CC50 [4]: 13 µM

O=C1/C(=C/c2ccc(O)c(O)c2)Cc2ccccc21
IC50 [5]: 86 µM
Fold increase [2]: 5.1
CC50 [3]: 9.2 µM
CC50 [4]: 5.5 µM

O=C(/C=C/c1ccc(O)c(O)c1)c1ccc(O)cc1O [BUTEIN]
IC50 ([1]; read-out: IC50): 20 µM
Fold increase [2]: 2.2
CC50 [3]: 9.1 µM
CC50 [4]: 5.3 µM

Nc1nc[nH]n1 [AMITROLE]
IC50 [1]: 0.17 µg/mL
Fold increase [2]: 1.1
CC50 [3]: 100 µM
CC50 [4]: 100 µM

O=C1/C(=C/c2ccc(O)c(O)c2)CSC/C1=C\c1ccc(O)c(O)c1
IC50 ([1]; read-out: IC50): 0.2 µM
Fold increase [2]: 1.1
CC50 [3]: 3.9 µM
CC50 [4]: 4 µM

COc1cc(/C=C/C(=O)/C=C/c2ccc(O)c(OC)c2)ccc1O
IC50 ([1]; read-out: IC50): 37 µM
Fold increase [2]: 1.2
CC50 [3]: 8.5 µM
CC50 [4]: 1.4 µM

O=C(/C=C/c1ccc(O)cc1)c1ccc(O)cc1O [ISOLIQUIRITIGENIN]
IC50 ([1]; read-out: IC50): > 100 µM
Fold increase [2]: 1.7
CC50 [3]: 12 µM
CC50 [4]: 7.4 µM
